Entries after “also recorded” stand apart in the source; their conditions may differ.
How the values were obtained:
human TG2 = target: T1, human TG2 (Homo sapiens, UniProt P21980); assay: TG2 steady-state kinetics of substrates, wild-type TG2 ± α2M and vs pH; type: biochemical; conditions: kcat of AC-PQLPF-NH2
T1 sequence (P21980 1-687): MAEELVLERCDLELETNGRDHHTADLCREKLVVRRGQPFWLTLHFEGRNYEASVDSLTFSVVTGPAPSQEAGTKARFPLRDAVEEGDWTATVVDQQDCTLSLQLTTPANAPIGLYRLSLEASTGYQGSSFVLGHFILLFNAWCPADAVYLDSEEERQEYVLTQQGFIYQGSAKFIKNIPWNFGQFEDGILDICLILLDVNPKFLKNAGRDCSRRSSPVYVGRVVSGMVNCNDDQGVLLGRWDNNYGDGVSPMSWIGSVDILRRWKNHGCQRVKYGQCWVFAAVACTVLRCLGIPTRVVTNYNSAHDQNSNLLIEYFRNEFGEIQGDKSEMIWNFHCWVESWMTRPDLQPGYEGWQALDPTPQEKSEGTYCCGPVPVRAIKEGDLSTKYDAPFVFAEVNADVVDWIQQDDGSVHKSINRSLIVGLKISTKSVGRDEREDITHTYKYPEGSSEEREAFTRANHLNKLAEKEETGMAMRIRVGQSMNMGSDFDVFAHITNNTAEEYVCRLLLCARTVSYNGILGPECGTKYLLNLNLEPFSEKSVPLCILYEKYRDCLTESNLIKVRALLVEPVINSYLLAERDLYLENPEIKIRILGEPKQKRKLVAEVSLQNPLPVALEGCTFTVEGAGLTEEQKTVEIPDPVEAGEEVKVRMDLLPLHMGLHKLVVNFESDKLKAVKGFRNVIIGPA
In short: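 His6-tagged human TG2 from E. coli BL21(DE3) was purified by Ni-NTA and anion exchange, reduced, and desalted into PBS. It was assayed at 1 μM final, ± recombinant human α2M (Expi293F-expressed), with GDH/α-ketoglutarate/NADH coupling in 200 mM MOPS pH 7.2 with 5 mM CaCl2. Substrate was Ac-PQLPF-NH2 unless otherwise specified. Absorbance at 340 nm was followed for 60 min at 25 °C. Steady-state rates came from linear progress-curve slopes; triplicate.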

[1] = target: T2, TG2 derivative lacking the C-terminal β-barrel domain (Homo sapiens, UniProt P21980); assay: Kinetics of truncated TG2 lacking the C-terminal β-barrel domain; type: biochemical; conditions: TG2 derivatives lacking the C-terminal β-barrel domain
T2 sequence (P21980 1-586): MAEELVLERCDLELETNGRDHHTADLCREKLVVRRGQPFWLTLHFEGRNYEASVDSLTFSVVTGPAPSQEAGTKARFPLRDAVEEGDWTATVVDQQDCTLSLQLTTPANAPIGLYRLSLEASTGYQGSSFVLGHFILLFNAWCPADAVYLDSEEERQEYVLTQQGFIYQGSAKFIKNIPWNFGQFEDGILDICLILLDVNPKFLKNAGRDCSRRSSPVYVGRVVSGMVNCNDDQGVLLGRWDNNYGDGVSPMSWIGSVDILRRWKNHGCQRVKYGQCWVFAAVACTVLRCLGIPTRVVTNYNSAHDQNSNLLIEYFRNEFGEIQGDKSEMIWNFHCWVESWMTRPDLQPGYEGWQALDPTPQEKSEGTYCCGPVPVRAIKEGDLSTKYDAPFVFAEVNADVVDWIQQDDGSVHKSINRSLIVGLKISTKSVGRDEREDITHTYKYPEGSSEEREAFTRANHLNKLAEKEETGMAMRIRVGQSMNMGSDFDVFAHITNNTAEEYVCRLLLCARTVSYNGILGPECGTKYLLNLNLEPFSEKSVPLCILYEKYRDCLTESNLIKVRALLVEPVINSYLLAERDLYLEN
In short: (§1)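 Truncated human TG2 constructs with N-terminal His tags (residues 1-586 lacking β2; residues 1-460 lacking β1 and β2) were expressed in Rosetta2 E. coli and purified by Ni, anion exchange and SEC. The assay was GDH-coupled: 200 mM MOPS pH 7.2, 5 mM CaCl2, 10 mM α-ketoglutarate, 18 U/mL GDH, 0.5 mM NADH and Ac-PQLPF-NH2. Reduced enzyme was at 1 μM final, ± Expi293F-expressed human α2M. NADH loss was read at 340 nm for 60 min at 25 °C. Rates came from linear slopes; triplicate.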

[2] = target: T3, TG2 derivative harboring the N-terminal and catalytic domains but lacking both β-barrel domains (Homo sapiens, UniProt P21980); assay: Kinetics of truncated TG2 lacking both β-barrel domains; type: biochemical; conditions: TG2 derivative lacking both β-barrel domains
T3 sequence (P21980 1-460): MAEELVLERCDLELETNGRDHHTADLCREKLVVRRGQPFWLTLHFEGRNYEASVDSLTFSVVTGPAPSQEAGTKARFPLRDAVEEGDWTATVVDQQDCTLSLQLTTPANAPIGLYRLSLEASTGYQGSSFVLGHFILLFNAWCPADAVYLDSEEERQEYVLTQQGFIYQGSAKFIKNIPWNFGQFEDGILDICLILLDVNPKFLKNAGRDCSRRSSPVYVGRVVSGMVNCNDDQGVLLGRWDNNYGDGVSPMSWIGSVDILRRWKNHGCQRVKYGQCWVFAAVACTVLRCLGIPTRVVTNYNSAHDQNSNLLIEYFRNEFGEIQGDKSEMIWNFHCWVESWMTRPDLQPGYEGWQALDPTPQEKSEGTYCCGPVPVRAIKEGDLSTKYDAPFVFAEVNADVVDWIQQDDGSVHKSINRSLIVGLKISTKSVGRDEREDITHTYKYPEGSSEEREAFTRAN
In short: as §1

NRK cells = assay: Uptake of fluorescent TG2 probes by NRK cells; type: cell-based, rat; conditions: HB230 1 μM
In short: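 NRK cells were grown in DMEM. Media were replaced, and 1 μM probe was co-incubated for 90 min with α2M at varied levels (some Alexa 555 NHS-labelled), plus TRX as specified. Cells were washed in HBSS, fixed in 2% PFA, DAPI-stained and imaged by confocal microscopy. Puncta were counted with a circularity cutoff of 0.3 and a minimum size threshold, then normalized to cell number by DAPI.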

wild-type MEFs = assay: Internalization of HB230 and α2M by wild-type MEFs; type: cell-based, mouse; conditions: α2M 100 μg/mL, HB230 10 μM, exogenous TRX and betamethasone
LRP-1 knock-out MEFs = assay: Internalization of HB230 and α2M by LRP-1 knock-out MEFs; type: cell-based, mouse; conditions: α2M 100 μg/mL, HB230 10 μM, exogenous TRX and betamethasone
[3] = tested on: 9022 cells (HLA-DQ2 homozygous B-cell line); assay: Cell surface presentation by HLA-DQ2 expressing 9022 B cells; type: cell-based, human; conditions: 100 nM TG2; 150 cells from 2-4 frames of 3-6 replicates
In short: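 EBV-immortalised HLA-DQ2-homozygous B cells in RPMI with 10% FBS and 1% PenStrep, pelleted, resuspended and left 20 min at 37 °C to adhere on poly-L-lysine-coated glass. Cy5-33mer, α2M and 100 nM recombinant human TG2 (E. coli, His6) added for 2.5 h. Anti-HLA-DQ2 (1:50) then Alexa 488 secondary, each 20 min on ice, fixed, DAPI, confocal. Cells with surface HLA-DQ2/Cy5 overlay scored; 2-4 frames of 3-6 replicates.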

transglutaminase-2 (TG2) = assay: Bio-layer interferometry of α2M-TG2 interaction; type: binding; conditions: preliminary efforts

inhibition of truncated TG2 by α2M [1]: Inhibition was abolished | inhibition of truncated TG2 by α2M [2]: Inhibition was abolished | detection of α2M-TG2 interaction (transglutaminase-2 (TG2)): unsuccessful
Substance: α2M: ~800 kDa homotetrameric pan-protease inhibitor
inhibition of TG2 by α2M, mechanism (human TG2): non-competitive inhibition mechanism of TG2 by α2M | α2M concentration up to which HB230 uptake increases (saturation) (NRK cells; 90 min): ~ 100 μg/mL | effect of α2M on HB230 uptake (NRK cells; α2M supplementation): strong dose-dependent increase in uptake of HB230; also recorded: predominantly appeared to affect the size and number of the larger puncta | internalization by wild-type MEFs (wild-type MEFs): readily internalize | internalization by LRP-1 knock-out MEFs (LRP-1 knock-out MEFs): markedly reduced uptake | effect of α2M on cell surface 33mer [3]: enhanced upon addition of exogenous α2M; also recorded: the number of cells displaying gluten peptides on their surface increases

— article PMC9868102 (Cell chemical biology, 2023)
